AF4-AF9 inh – blocks AF4 peptide binding to human AF9 | P42568 | AlphaScreen, biotin-AF4 peptide binding to FLAG-AF9 | inhibition, % at 10 µM | 350,000 tested, 0.47% active | AID 651704;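 active means every replicate reaching a set inhibition limit, whatever the replicate mean, cut at about 25% in these data; inconclusive means mean inhibition reaches that limit but some replicates miss it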
Target sequence (P42568 whole entry, looked up): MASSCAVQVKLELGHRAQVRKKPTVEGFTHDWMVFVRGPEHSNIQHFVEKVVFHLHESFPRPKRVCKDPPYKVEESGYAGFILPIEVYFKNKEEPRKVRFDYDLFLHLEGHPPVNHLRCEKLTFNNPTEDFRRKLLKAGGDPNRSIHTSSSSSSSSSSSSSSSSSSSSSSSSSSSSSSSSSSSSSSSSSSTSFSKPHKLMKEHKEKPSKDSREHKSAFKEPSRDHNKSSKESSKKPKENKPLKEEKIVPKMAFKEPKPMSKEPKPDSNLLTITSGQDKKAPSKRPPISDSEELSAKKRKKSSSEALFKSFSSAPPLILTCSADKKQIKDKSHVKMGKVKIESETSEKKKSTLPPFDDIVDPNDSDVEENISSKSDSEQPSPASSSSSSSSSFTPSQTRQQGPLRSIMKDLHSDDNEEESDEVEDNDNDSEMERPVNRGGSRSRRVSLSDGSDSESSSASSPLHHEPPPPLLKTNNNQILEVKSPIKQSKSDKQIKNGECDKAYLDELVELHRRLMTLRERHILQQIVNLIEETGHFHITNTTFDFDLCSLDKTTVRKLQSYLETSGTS
DENV2 CPE – protects cells from dengue virus 2 cytopathic effect | DENV2-infected cells, cytopathic effect rescue, plate reader | CPE inhibition, % at 9.99 µM | 350,000 tested, 1.7% active | AID 651640; in the data active means CPE inhibition above about 20%, passing the limit was not always enough; inconclusive means no clear call, values can overlap the other calls; tested in BHK-21 cells
Ecoli rRNA inh – selective bacterial rRNA inhibition in E. coli; GFP signal change (wild-type ribosome), % (no concentration beside the values); E. coli WT GFP vs humanized-ribosome RFP mutants, fluorescence, 24 h; stronger effect = lower value; DMSO median 0, no signal -100; 350,000 tested, 1.6% active;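 active means significant combined selectivity score with lowered wild-type GFP, culture density cut under 30%, mutant RFP and density less affected; inactive means any of these conditions unmet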
Cneo AK release – causes C. neoformans cell lysis; AID 651654; adenylate kinase release luminescence, 4 h; normalised: neutral wells 0, clomiphene wells 100; lysis activity, % at 15 µM; 360,000 tested, 0.2% active;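 active means mean lysis activity across replicates of at least 80%, whatever share of replicates individually reach that level; inactive means mean lysis activity below 80%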
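read-out = cell lysis signal | test system = log-phase Cryptococcus neoformans yeast cells | input = cells at 5 × 10^6 per mL | medium = fresh YPD growth medium | signal = luminescent adenylate kinase detection reagent | timing = 4 h at 37 °C static, read 1 h later | dosing = single dose | controls = Clomiphene as positive lysis control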
S100A4 MyoIIA – S100A4-myosin IIA interaction inhibition; S100A4/TAMRA-MyoIIA peptide fluorescence polarization; inhibition, % at 10.7 µM; P26447; 360,000 tested, 0.14% active;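 active means mean inhibition of at least 70% across replicates, with every replicate also reaching that level; inconclusive means mean inhibition reaches 70% but some replicates fall short; inactive means mean inhibition below 70%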
Target sequence (P26447 whole entry, looked up): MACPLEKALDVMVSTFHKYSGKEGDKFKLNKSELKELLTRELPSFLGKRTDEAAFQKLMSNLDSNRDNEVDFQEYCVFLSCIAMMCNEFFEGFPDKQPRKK
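System – human S100A4 monomer protein, biochemical binding assay · Buffer or medium – Calcium-containing HEPES buffer, pH 7.2 · Timing – 5 min between mix addition and reading · Also added – TAMRA-labelled myosin IIA heavy-chain peptide probe, 5 nM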
PfHsp90 set2 – inhibits growth of yeast expressing Plasmodium falciparum Hsp90 | inhibition, % at 9.4 µM | 310,000 tested, 0.32% active | AID 504621 | S. cerevisiae expressing PfHsp90, BacTiter-Glo ATP, 48 h; yeast lacking PDR1 and PDR3 efflux regulators;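 active means every replicate shows inhibition above about 80%, whatever the replicate mean, limit read from the data; inconclusive means mean inhibition reaches the set limit but some replicate falls short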
Of the large screens only hits and unclear results are named; the others gave an inactive call. The list is not random: actives were taken first. Their share in the collection is about 3.2%.

CC(C)OC(=O)N(C)C[C@H]1OCc2cn(nn2)CCCC(=O)N([C@H](C)CO)C[C@H]1C	none (no result: PfHsp90 set2)
O=C(Nc1ccc(F)cc1)N1C[C@@H]2N[C@H](C1)C2c1ccc(/C=C/c2ccccc2)cc1 (some centres not stated)	none (no result: AF4-AF9 inh, Cneo AK release, S100A4 MyoIIA, PfHsp90 set2)
O=C(/C=C/c1ccccc1Cl)c1ccccc(=O)c1O	PfHsp90 set2 96 (no result: AF4-AF9 inh, DENV2 CPE, Ecoli rRNA inh, Cneo AK release, S100A4 MyoIIA)
COc1ccccc1S(=O)(=O)Nc1cc(S(=O)(=O)N2CCCCC2)ccc1N1CCOCC1	Ecoli rRNA inh -28 (no result: Cneo AK release, PfHsp90 set2)
CC(C)C#Cc1ccc([C@@H]2[C@H]3CN(CC4CC4)CCCCN3[C@H]2CO)cc1	DENV2 CPE 26 (no result: PfHsp90 set2)
C[C@@H]1CN([C@@H](C)CO)C(=O)c2cc(-c3ccccc3)cnc2O[C@H]1CN(C)C(=O)NC1CCCC1	none (no result: PfHsp90 set2)
COCCn1nnnc1C(c1cccs1)N1CCN(c2nc3ccccc3s2)CC1 (configuration not stated)	Ecoli rRNA inh -21.9 (no result: DENV2 CPE)
O=C(NCCCn1cccn1)C1CCC(=O)N(Cc2cccc(C(F)(F)F)c2)C1 (configuration not stated)	none
CN1C(=O)c2cc(NC(=O)c3ccno3)ccc2OC[C@H]2O[C@@H](CC(=O)NCC3CC3)CC[C@@H]21	none (no result: PfHsp90 set2)
O=C(CSc1nnc(-c2c[nH]c3ccccc23)o1)N1CCCCC1	Ecoli rRNA inh -33
N#C[C@H]1[C@@H](c2ccc(C#CC3CCCC3)cc2)[C@H](CO)N1S(=O)(=O)c1ccccc1	DENV2 CPE 20.9 (no result: PfHsp90 set2)
Cc1noc(C)c1NC(=O)N(C)C[C@@H]1Oc2c(NC(=O)c3ccc(-c4nccs4)cc3)cccc2C(=O)N([C@H](C)CO)C[C@@H]1C	DENV2 CPE 33 (no result: PfHsp90 set2)
O=C(NCCN1CCCCC1)[C@H]1N[C@H]2c3ccc(-c4ccncc4)c(=O)n3C[C@H]2[C@@H]1CO	Cneo AK release 98 (no result: PfHsp90 set2)
Cc1noc(C)c1NC(=O)Nc1ccc2c(c1)C(=O)N([C@H](C)CO)C[C@H](C)[C@H](CN(C)C(=O)Nc1ccc(C(F)(F)F)cc1)OCCCC[C@@H](C)O2	none (no result: PfHsp90 set2)
CCN1C(=O)C2(SC(NC(C)=O)=NN2C(C)=O)c2cc(C)cc(C)c21 (configuration not stated)	AF4-AF9 inh 50, DENV2 CPE inconclusive
COc1ccccc1C#Cc1ccc2c(c1)O[C@H](CN(C)C(C)=O)[C@@H](C)CN([C@@H](C)CO)S2(=O)=O	none (no result: PfHsp90 set2)
c1ccc(CCCCN2C(Nc3ccccc3)=NC[C@@H]2Cc2ccccc2)cc1	DENV2 CPE 24
Cc1ccc(C(=O)CNc2ccc(Cl)cc2)cc1	none
O=C(NC1=NCCS1)c1sc2ccccc2c1Cl	Ecoli rRNA inh -31
CCC(C)n1ncn(-c2ccc(N3CCN(c4ccc(O)cc4)CC3)cc2)c1=O (configuration not stated)	none (no result: Cneo AK release)
COCC(=O)N1CC2(CCN(C(C)=O)CC2)c2c([nH]c3cc(OC)ccc23)[C@H]1CO	none (no result: Cneo AK release, PfHsp90 set2)
COc1ccc(NC(=O)Nc2ccc3c(c2)C(=O)N([C@@H](C)CO)C[C@H](C)[C@H](CN(C)C(=O)Cc2ccccc2)OCCCC[C@H](C)O3)cc1	DENV2 CPE 21.2 (no result: PfHsp90 set2)
O=C(NNC(=O)c1ccc(Cl)cc1Cl)c1cnccn1	Ecoli rRNA inh -35 (no result: Cneo AK release)
CCC(=O)Nc1ccc2c(c1)OC[C@@H](C)N(Cc1ccc(-c3ccccn3)cc1)C[C@@H](C)[C@H](OC)CN(C)C2=O	none (no result: PfHsp90 set2)
CNC(=O)c1ccc(Nc2nnc(-c3ccc(C(N)=O)cc3)c3ccccc23)cc1	none
COc1cccc(N2CCN(c3ccc(S(=O)(=O)N4CCN(C)CC4)cc3[N+](=O)[O-])CC2)c1	Ecoli rRNA inh -23.0 (no result: Cneo AK release, PfHsp90 set2)
O=C(N1CCCCC1)C1(S(=O)(=O)c2ccccc2)CC=CC1	AF4-AF9 inh 44
Cn1c(C(=O)Nc2ccc3c(c2)OCCO3)cc2sccc21	Ecoli rRNA inh -32
COc1ccc(NC(=O)Nc2ccc3c(c2)C(=O)N([C@H](C)CO)C[C@@H](C)[C@H](CN(C)C(=O)Cc2ccccc2)OCCCC[C@@H](C)O3)cc1	DENV2 CPE 30.0 (no result: PfHsp90 set2)
C[C@H](CO)N1C[C@H](C)[C@@H](CN(C)Cc2ccc(Cl)c(Cl)c2)OCCCC[C@H](C)Oc2ccc(NS(=O)(=O)c3ccccc3)cc2C1=O	none (no result: PfHsp90 set2)
CS(=O)(=O)Nc1ccc2c(c1)[C@@H]1C[C@H](CC(=O)NCc3ccc(Cl)cc3)O[C@H](CO)[C@@H]1O2	none (no result: PfHsp90 set2)
O=C(Nc1ccc2c(c1)OCO2)N[C@@H]1CC[C@@H](CCNC(=O)C2CCCC2)O[C@H]1CO	S100A4 MyoIIA 90 (no result: PfHsp90 set2)
COc1ccc(CN(C)C[C@@H]2OCCCC[C@H](C)Oc3ccc(NC(=O)Cc4ccccc4)cc3C(=O)N([C@H](C)CO)C[C@@H]2C)cc1	DENV2 CPE 27 (no result: AF4-AF9 inh, S100A4 MyoIIA, PfHsp90 set2)
Cc1cccc(-c2n[nH]c(S(C)(=O)=O)c2C#N)c1	AF4-AF9 inh 97 (no result: Cneo AK release)
Cc1ccc(C(=O)C(C)OC(=O)Cc2c[nH]c3ccccc23)cc1 (configuration not stated)	DENV2 CPE 27 (no result: PfHsp90 set2)
CN1C[C@@H]2[C@H](c3ccccc31)[C@H](CO)N2C(=O)CN1CCOCC1	DENV2 CPE 37 (no result: PfHsp90 set2)
CC(=O)N1/C(=C/c2ccc(N(C)C)cc2)C(=O)c2ccccc21	AF4-AF9 inh 44 (no result: Cneo AK release)
C#CCOCCOCCOCCNc1nc(N2CCN(C(=O)[C@H]([C@@H](C)CC)n3cc(CCCN=C(N)N)nn3)CC2)nc(N2CCN(C(=O)[C@H](Cc3ccc(O)cc3)n3cc(CCO)nn3)CC2)n1	AF4-AF9 inh 31
CO[C@H]1CN(C)C(=O)c2cc(NS(=O)(=O)c3ccccc3C)ccc2OC[C@@H](C)N(C)C[C@@H]1C	none (no result: PfHsp90 set2)
O=C1C2C3C=CC(CO)(O3)C2C(=O)N1c1ccccc1-c1ccccc1 (configuration not stated)	PfHsp90 set2 142 (no result: AF4-AF9 inh, DENV2 CPE, Ecoli rRNA inh, S100A4 MyoIIA)
CCC(=O)Nc1ccc2c(c1)C(=O)N(C)C[C@@H](OC)[C@H](C)CN(C(=O)c1ccccn1)[C@H](C)CO2	AF4-AF9 inh inconclusive, DENV2 CPE 42.6 (no result: PfHsp90 set2)
CC(=O)NC[C@@H]1[C@H](c2ccc(-c3cccc(F)c3)cc2)[C@H](CO)N1C(C)=O	DENV2 CPE 25 (no result: PfHsp90 set2)
CCn1c2ccccc2c2cc(/C=N/NC(=O)c3ccncc3)ccc21	Ecoli rRNA inh -36
COc1ccc2c3c([nH]c2c1)[C@H](CO)N(S(=O)(=O)c1cn(C)cn1)CC31CCN(CC2CCCC2)CC1	none (no result: Cneo AK release, PfHsp90 set2)
COCC(=O)N(C)C[C@H]1Oc2cc(-c3ccc(C)cc3)ccc2S(=O)(=O)N([C@@H](C)CO)C[C@H]1C	none (no result: PfHsp90 set2)
COc1ccc(CN(C)C[C@@H]2Oc3c(NC(=O)c4cc(C)nn4C)cccc3C(=O)N([C@H](C)CO)C[C@@H]2C)cc1	none (no result: Cneo AK release, PfHsp90 set2)
